From ChEMBL document CHEMBL1142339, “Carbamoylphosphonate matrix metalloproteinase inhibitors 6: cis-2-aminocyclohexylcarbamoylphosphonic acid, a novel orally active antimetastatic matrix metalloproteinase-2 selective inhibitor--synthesis and pharmacodynamic and pharmacokinetic analysis” (J Med Chem, 2008)

Experiments:
[1] = Reduction of metastasis formation in SCID mouse bearing human prostate tumor cells at 50 mg/kg, ip; type: functional; design: scale not given: the % may be the effect or the level left; settings: route intraperitoneal
Method in brief: (§1)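 Luciferase-transfected human prostate tumour cells implanted orthotopically into the prostate of SCID mice; daily ip dosing except weekends for six weeks. Primary tumour growth and metastasis followed weekly by luciferin bioluminescence imaging with a CCD camera.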

[2] = Apparent permeability in C57B1 mouse jejunum in using diffusion chamber; type: ADME, tissue-based
[3] = Apparent permeability in C57B1 mouse colon in using diffusion chamber; type: ADME, tissue-based; settings: not told
[4] = Tmax in C57B1 mouse at 150 mg/kg, po; type: ADME, organism-based; design: dose 150 mg/kg, route oral; settings: in vivo
Method in brief: (§2)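 Compound dissolved in normal saline/water 60/40 (20 mg/mL). Rats: fasted 12 h before and first 12 h; blood sampled 5–240 min after iv, to 8 h oral, to 24 h ip; urine collected at 24 and 48 h in metabolic cages. Mice (22–25 g, fasted 12 h): portal-vein blood under ether at 0–720 min, one mouse per time point. Plasma quantified by HPLC-MS with acyclovir internal standard.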

[5] = Cmax in C57B1 mouse at 150 mg/kg, po; type: ADME, organism-based; design: dose 150 mg/kg, route oral; settings: in vivo; method in brief: as §2
[6] = AUC in C57B1 mouse at 150 mg/kg, po; type: ADME, organism-based; design: dose 150 mg/kg, route oral; settings: plasma; method in brief: as §2
[7] = Half life in C57B1 mouse at 150 mg/kg, po; type: ADME, organism-based; design: dose 150 mg/kg, route oral; settings: in vivo; method in brief: as §2
Mus musculus [8] = test: Time over MIC in C57B1 mouse at 150 mg/kg, po; type: ADME, organism-based; design: dose 150 mg/kg, route oral; settings: in vivo; method in brief: as §2
[9] = AUC in Wistar rat at 50 mg/kg, iv; type: ADME, organism-based; design: dose 50 mg/kg, route intravenous; settings: plasma; method in brief: as §2
Interstitial collagenase = biological target: T1, Interstitial collagenase (Homo sapiens, UniProt P03956); test: Inhibition of human recombinant MMP1
T1 sequence (P03956 whole entry): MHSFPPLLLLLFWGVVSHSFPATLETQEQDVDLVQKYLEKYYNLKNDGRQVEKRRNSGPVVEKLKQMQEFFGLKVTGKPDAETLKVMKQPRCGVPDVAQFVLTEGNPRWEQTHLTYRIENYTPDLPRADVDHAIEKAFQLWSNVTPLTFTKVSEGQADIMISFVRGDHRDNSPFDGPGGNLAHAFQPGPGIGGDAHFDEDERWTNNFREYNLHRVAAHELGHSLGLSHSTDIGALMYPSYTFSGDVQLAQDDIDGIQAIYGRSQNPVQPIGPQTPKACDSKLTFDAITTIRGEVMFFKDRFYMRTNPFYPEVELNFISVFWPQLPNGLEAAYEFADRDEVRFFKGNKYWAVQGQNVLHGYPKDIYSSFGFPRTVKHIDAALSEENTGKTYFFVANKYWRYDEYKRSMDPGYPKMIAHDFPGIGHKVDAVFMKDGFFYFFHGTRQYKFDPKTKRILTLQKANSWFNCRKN
Method in brief: (§3)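 Purified human recombinant enzyme tested at four different concentrations against the matching colorimetric or fluorescent peptide substrate for 3 h, with inhibitor at four to six concentrations. Activity was read as a colour or fluorescence change on a plate reader, and IC50 was calculated from these readings.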

[10] = biological target: T2, 72 kDa type IV collagenase (Homo sapiens, UniProt P08253); test: Inhibition of human recombinant MMP2
Method in brief: (§4)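 Human recombinant enzymes each incubated at four concentrations with a suitable colorimetric or fluorogenic peptide substrate for 3 h. Inhibitor tested at four to six concentrations. Activity read as colorimetric or fluorescence change on a plate reader.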
Target sequence in this assay (P08253 whole entry): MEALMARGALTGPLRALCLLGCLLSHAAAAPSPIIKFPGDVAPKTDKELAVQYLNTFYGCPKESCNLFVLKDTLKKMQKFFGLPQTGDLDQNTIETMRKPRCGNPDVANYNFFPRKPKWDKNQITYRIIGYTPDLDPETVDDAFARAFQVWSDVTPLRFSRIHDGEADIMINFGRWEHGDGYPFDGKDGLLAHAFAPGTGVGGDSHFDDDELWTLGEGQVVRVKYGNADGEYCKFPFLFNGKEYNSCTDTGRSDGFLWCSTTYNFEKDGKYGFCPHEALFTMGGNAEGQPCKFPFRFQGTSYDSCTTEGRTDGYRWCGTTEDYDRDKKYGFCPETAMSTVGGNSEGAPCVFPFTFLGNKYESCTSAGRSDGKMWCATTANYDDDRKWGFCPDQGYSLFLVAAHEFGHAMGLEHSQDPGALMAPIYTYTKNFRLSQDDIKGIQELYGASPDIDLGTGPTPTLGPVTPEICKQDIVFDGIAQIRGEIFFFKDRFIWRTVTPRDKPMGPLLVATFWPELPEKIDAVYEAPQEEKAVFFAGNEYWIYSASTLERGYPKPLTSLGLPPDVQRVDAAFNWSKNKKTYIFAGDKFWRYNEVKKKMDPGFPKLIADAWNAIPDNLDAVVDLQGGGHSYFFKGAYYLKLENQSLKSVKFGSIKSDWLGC

Stromelysin-1 = Stromelysin-1 (Homo sapiens, UniProt P08254); test: Inhibition of human recombinant MMP3; method in brief: as §4
Neutrophil collagenase = Neutrophil collagenase (Homo sapiens, UniProt P22894); test: Inhibition of human recombinant MMP8; method in brief: as §4
[11] = biological target: Matrix metalloproteinase-9 (Homo sapiens, UniProt P14780); test: Inhibition of human recombinant MMP9; method in brief: as §4
[12] = biological target: Macrophage metalloelastase (Homo sapiens, UniProt P39900); test: Inhibition of human recombinant MMP12; method in brief: as §3
Collagenase 3 = Collagenase 3 (Homo sapiens, UniProt P45452); test: Inhibition of human recombinant MMP13; method in brief: as §4
[13] = biological target: Disintegrin and metalloproteinase domain-containing protein 17 (Homo sapiens, UniProt P78536); test: Inhibition of human recombinant TACE; method in brief: as §3
Mus musculus [14] = test: Acute toxicity in C57B1 mouse at 50 to 500 mg/kg; type: organism-based; design: dose 50-500 mg/kg; settings: in vivo
Method in brief: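 C57Bl mice dosed intraperitoneally daily for two weeks at 50, 250 and 500 mg/kg; monitored for toxic signs and behavioural and nutritional status.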

B16-F10 [15] = test: Reduction in tumor colonization in C57B1 mouse bearing B16F10 cells at 50 mg/kg, ip after 21 days; type: functional; design: scale not given: the % may be the effect or the level left; settings: route intraperitoneal
Method in brief: (§5)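 Female C57Bl mice given 50k B16F10 cells via tail vein; dosing started the same day, daily except weekends for three weeks, in PBS, ip or oral (dose-response 12.5–50 mg/kg ip). Lungs fixed at day 21 and metastatic foci counted; eight mice per group.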

B16-F10 [16] = test: Reduction in tumor colonization in of C57B1 mouse bearing B16F10 cells at 50 mg/kg, po after 21 days; type: functional; design: scale not given: the % may be the effect or the level left; method in brief: as §5
B16-F10 [17] = test: Inhibition of metastasis formation in lungs of C57B1 mouse bearing B16F10 cells at 12.5 to 50 mg/kg, ip after 21 days; type: functional, Lung; settings: dose mg/kg 12.5-50; route intraperitoneal; method in brief: as §5
[18] = Reduction of local tumor growth in SCID mouse bearing human prostate tumor cells at 50 mg/kg, ip; type: functional; design: scale not given: the % may be the effect or the level left; settings: route intraperitoneal; method in brief: as §1
[19] = Elimination half life in Wistar rat at 50 mg/kg, iv; type: ADME, organism-based; design: dose 50 mg/kg, route intravenous; settings: in vivo; method in brief: as §2
[20] = Cmax in Wistar rat at 50 mg/kg, iv; type: ADME, organism-based; design: dose 50 mg/kg, route intravenous; settings: in vivo; method in brief: as §2
[21] = Clearance in Wistar rat at 50 mg/kg, iv; type: ADME, organism-based; design: dose 50 mg/kg, route intravenous; settings: in vivo; method in brief: as §2
[22] = Volume of distribution at steady state in Wistar rat at 50 mg/kg, iv; type: ADME, organism-based; design: dose 50 mg/kg, route intravenous; settings: in vivo, read-out: Vdss; method in brief: as §2
Rattus norvegicus [23] = test: Time over MIC in Wistar rat at 50 mg/kg, iv; type: ADME, organism-based; design: dose 50 mg/kg, route intravenous; settings: in vivo; method in brief: as §2
[24] = AUC in Wistar rat at 150 mg/kg, po; type: ADME, organism-based; design: dose 150 mg/kg, route oral; settings: plasma; method in brief: as §2
[25] = Elimination half life in Wistar rat at 150 mg/kg, po; type: ADME, organism-based; design: dose 150 mg/kg, route oral; settings: in vivo; method in brief: as §2
[26] = Cmax in Wistar rat at 150 mg/kg, po; type: ADME, organism-based; design: dose 150 mg/kg, route oral; settings: in vivo; method in brief: as §2
[27] = Tmax in Wistar rat at 150 mg/kg, po; type: ADME, organism-based; design: dose 150 mg/kg, route oral; settings: in vivo; method in brief: as §2
[28] = Bioavailability in Wistar rat at 150 mg/kg, po; type: ADME, organism-based; settings: in vivo; method in brief: as §2
Rattus norvegicus [29] = test: Time over MIC in Wistar rat at 150 mg/kg, po; type: ADME, organism-based; design: dose 150 mg/kg, route oral; settings: in vivo; method in brief: as §2
[30] = AUC in Wistar rat at 150 mg/kg, ip; type: ADME, organism-based; design: dose 150 mg/kg, route intraperitoneal; settings: plasma; method in brief: as §2
[31] = Elimination half life in Wistar rat at 150 mg/kg, ip; type: ADME, organism-based; design: dose 150 mg/kg, route intraperitoneal; settings: in vivo; method in brief: as §2
[32] = Cmax in Wistar rat at 150 mg/kg, ip; type: ADME, organism-based; design: dose 150 mg/kg, route intraperitoneal; settings: in vivo; method in brief: as §2
[33] = Tmax in Wistar rat at 150 mg/kg, ip; type: ADME, organism-based; design: dose 150 mg/kg, route intraperitoneal; settings: in vivo; method in brief: as §2
[34] = Bioavailability in Wistar rat at 150 mg/kg, ip; type: ADME, organism-based; settings: in vivo; method in brief: as §2
Rattus norvegicus [35] = test: Time over MIC in Wistar rat at 150 mg/kg, ip; type: ADME, organism-based; design: dose 150 mg/kg, route intraperitoneal; settings: in vivo; method in brief: as §2
[36] = Apparent permeability in Wistar rat jejunum in using diffusion chamber; type: ADME, tissue-based
Method in brief: (§6)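 Everted-free intestinal segments (jejunum, ileum, colon) from four animals mounted in Ussing chambers; compound at 600 µg/mL in mucosa buffer added to the mucosal side. Serosal samples taken at 30, 60, 90, 120, 150 min, mucosal at 0 and 150 min, with buffer replacement. Quantified by HPLC-MS; Papp reported with SD.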

[37] = Apparent permeability in Wistar rat ileum in using diffusion chamber; type: ADME, tissue-based; method in brief: as §6
[38] = Apparent permeability in Wistar rat colon in Using diffusion chamber; type: ADME, tissue-based; settings: not told; method in brief: as §6
[39] = biological target: T2, 72 kDa type IV collagenase; settings: 100 uM
Target sequence in this assay (P08253 110-660 limits assumed): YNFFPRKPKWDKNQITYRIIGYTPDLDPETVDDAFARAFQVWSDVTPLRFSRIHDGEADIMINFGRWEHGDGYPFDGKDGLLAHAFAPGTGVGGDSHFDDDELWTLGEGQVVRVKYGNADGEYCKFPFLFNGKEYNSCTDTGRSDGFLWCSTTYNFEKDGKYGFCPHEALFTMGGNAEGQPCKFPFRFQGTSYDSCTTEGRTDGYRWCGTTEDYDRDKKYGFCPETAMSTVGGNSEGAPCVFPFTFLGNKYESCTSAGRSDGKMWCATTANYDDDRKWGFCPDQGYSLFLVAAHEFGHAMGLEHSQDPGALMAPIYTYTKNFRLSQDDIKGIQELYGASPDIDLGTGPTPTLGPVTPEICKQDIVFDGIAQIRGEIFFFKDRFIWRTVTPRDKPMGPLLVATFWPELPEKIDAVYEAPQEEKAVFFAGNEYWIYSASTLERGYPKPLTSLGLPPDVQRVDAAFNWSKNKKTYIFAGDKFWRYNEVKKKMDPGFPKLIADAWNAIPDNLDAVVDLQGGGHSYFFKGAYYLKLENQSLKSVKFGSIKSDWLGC

Sequence of Stromelysin-1 (P08254 whole entry): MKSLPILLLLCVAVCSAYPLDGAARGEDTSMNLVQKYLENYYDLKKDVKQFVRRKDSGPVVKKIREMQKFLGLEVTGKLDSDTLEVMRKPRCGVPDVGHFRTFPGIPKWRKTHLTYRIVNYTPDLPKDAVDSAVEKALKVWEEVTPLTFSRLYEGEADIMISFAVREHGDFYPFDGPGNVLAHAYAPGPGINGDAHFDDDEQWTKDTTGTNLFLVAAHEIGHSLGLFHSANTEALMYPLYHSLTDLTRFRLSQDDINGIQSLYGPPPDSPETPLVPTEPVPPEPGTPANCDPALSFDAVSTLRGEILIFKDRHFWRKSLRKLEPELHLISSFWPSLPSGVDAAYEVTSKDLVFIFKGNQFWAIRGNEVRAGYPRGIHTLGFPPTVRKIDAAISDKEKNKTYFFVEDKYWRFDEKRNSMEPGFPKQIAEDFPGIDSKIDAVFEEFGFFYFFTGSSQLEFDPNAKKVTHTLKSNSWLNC
Sequence of Disintegrin and metalloproteinase domain-containing protein 17 (P78536 whole entry, the tested form may be a part): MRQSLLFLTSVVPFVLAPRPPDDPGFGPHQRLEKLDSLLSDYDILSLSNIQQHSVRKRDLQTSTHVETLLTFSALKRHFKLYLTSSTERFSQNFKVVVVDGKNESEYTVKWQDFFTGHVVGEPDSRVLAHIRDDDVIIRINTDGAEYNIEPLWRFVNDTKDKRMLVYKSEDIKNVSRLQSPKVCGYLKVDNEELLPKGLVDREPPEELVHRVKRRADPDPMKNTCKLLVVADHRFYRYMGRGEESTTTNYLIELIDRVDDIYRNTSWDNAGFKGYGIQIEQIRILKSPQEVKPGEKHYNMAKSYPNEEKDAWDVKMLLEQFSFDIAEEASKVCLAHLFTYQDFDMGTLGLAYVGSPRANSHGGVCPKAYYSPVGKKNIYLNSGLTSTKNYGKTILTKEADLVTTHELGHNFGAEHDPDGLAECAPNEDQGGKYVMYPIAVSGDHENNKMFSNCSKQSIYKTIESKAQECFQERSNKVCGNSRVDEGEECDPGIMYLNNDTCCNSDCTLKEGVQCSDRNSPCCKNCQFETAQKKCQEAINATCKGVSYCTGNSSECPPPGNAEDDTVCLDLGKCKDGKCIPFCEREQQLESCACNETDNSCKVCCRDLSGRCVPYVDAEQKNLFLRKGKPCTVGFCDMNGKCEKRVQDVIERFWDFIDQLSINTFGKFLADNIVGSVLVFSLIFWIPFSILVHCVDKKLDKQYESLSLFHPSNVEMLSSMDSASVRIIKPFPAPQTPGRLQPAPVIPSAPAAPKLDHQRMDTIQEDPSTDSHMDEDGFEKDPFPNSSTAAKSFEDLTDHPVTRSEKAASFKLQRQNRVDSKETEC
Sequence of Macrophage metalloelastase (P39900 whole entry): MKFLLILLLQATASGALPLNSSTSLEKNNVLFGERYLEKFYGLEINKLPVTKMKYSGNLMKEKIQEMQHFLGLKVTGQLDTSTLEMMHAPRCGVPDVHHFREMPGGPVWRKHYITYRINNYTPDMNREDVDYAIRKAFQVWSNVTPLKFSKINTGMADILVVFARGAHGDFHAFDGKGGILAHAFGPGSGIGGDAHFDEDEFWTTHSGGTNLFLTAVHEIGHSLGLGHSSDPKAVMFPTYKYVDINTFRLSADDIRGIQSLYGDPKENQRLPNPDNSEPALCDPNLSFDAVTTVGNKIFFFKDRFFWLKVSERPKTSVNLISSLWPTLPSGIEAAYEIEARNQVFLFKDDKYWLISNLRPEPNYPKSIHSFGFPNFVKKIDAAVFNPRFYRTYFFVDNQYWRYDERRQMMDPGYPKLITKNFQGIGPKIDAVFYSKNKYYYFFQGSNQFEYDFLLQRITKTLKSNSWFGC
Sequence of Neutrophil collagenase (P22894 whole entry): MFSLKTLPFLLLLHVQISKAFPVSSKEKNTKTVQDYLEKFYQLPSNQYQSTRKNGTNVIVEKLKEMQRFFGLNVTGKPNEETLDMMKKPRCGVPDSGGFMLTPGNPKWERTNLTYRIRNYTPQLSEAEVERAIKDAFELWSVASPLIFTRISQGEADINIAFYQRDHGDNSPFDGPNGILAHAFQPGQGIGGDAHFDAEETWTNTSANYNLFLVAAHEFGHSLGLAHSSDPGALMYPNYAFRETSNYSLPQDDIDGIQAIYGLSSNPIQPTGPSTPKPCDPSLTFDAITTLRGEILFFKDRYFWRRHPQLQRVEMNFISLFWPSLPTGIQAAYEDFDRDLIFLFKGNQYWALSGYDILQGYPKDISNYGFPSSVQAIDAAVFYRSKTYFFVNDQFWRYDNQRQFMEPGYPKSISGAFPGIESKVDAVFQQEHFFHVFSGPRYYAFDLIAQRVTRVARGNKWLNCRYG
Sequence of Matrix metalloproteinase-9 (P14780 whole entry): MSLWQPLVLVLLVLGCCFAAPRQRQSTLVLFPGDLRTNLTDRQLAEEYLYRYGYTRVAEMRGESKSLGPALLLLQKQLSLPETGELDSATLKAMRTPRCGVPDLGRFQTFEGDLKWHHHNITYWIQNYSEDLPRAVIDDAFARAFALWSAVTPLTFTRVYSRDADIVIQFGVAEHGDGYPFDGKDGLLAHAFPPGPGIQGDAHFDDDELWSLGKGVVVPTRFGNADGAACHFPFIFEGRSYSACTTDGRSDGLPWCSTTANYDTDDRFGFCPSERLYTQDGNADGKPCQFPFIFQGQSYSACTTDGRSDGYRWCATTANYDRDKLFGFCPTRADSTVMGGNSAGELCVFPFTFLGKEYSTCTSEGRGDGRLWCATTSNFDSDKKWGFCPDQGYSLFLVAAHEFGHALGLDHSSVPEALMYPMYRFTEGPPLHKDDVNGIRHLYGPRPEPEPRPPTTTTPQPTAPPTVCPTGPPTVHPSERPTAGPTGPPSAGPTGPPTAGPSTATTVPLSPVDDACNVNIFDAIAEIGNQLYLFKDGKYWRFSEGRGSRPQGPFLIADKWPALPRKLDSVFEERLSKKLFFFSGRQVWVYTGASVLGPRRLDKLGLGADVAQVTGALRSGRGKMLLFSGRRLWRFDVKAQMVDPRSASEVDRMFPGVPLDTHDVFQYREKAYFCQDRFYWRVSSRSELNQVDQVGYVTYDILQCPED

SMILES: N[C@H]1CCCC[C@H]1NC(=O)P(=O)(O)O (relative stereo)
- Activity [1]: 90%
- Papp [2]: 83 nm/s
- Papp [3]: 24 nm/s
- Tmax [4]: 1 h
- Cmax [5]: 0.544 µg/mL
- AUC [6]: 4.5 µg·h/mL
- half-life [7]: 13.5 h
- T>MIC (Mus musculus [8]): > 12 h
- AUC [9]: 127 µg·h/mL
- IC50 (Interstitial collagenase): > 100 µM
- IC50 [10]: 4 µM
- IC50 (Stromelysin-1): > 100 µM
- IC50 (Neutrophil collagenase): > 100 µM
- IC50 [11]: 20 µM
- IC50 [12]: > 100 µM
- IC50 (Collagenase 3): > 100 µM
- IC50 [13]: > 100 µM
- Activity (Mus musculus [14]): Non-toxic
- Activity (B16-F10 [15]): 85%
- Activity (B16-F10 [16]): 95%
- Inhibition (B16-F10 [17]): 50%
- Activity [18]: 60%
- half-life [19]: 0.313 h
- Cmax [20]: 306 µg/mL
- clearance [21]: 0.414 L/h/kg
- Vd [22]: 0.186 L/kg
- T>MIC (Rattus norvegicus [23]): > 4 h
- AUC [24]: 1.32 µg·h/mL
- half-life [25]: 2.1 h
- Cmax [26]: 0.712 µg/mL
- Tmax [27]: 0.29 h
- bioavailability [28]: 0.35%
- T>MIC (Rattus norvegicus [29]): > 6 h
- AUC [30]: 44.6 µg·h/mL
- half-life [31]: 1.8 h
- Cmax [32]: 144 µg/mL
- Tmax [33]: 30 s
- bioavailability [34]: 11.8%
- T>MIC (Rattus norvegicus [35]): > 24 h
- Papp [36]: 79 nm/s
- Papp [37]: 70.1 nm/s
- Papp [38]: 92.7 nm/s
- inhibition [39]: 90%

SMILES: N[C@@H]1CCCC[C@H]1NC(=O)P(=O)(O)O (relative stereo)
- IC50 (Interstitial collagenase): 90 µM
- IC50 [10]: > 100 µM
- IC50 (Stromelysin-1): 25 µM
- IC50 (Neutrophil collagenase): 50 µM
- IC50 [11]: > 100 µM
- IC50 [12]: > 100 µM
- IC50 (Collagenase 3): 55 µM
- IC50 [13]: > 100 µM
